Measured values: ChEMBL document CHEMBL4316650, “Leucinostatin Y: A Peptaibiotic Produced by the Entomoparasitic Fungus Purpureocillium lilacinum 40-H-28” (J Nat Prod, 2019)
Calls of active or inactive are those of the source. No cut-off for these calls is given here. *1 amine or outer side, *2 acyl side, *3 side chain or, on linkers, in order; H or OH if unused. Where a SMILES comes first, the peptide text is derived from it. [ ]: non-standard residue; d: D form. The star is where a group is joined. ξ: configuration not given here. X1 = CCC(=O)C[C@H](O)C[C@@H](C)C[C@H](N[*:1])C(=O)[*:2]; X3 = CCC(=O)CC(O)CC(C)C[C@H](N[*:1])C(=O)[*:2]; Hexenoyl(2E,4S-Me) = CC[C@H](C)/C=C/C(=O)*; Leu(3R-OH) = CC(C)[C@@H](O)[C@H](N)C(=O)O; NH((S)CH(Me)CH2NMe2) = C[C@@H](CN(C)C)N*; Pro(4S-Me) = C[C@@H]1CN[C@H](C(=O)O)C1; X2 = CCC(C)/C=C/C(=O)*; Aib = CC(C)(N)C(=O)O; βAla = NCCC(=O)O; ξA = CC(N)C(=O)O

How the values were obtained:
BXPC-3 [1] = experiment: Cytotoxicity against human BxPC3 cells assessed as reduction in cell viability measured after 24 hrs under glucose-deprived condition by MTT assay; assay type: functional, cell-based
Procedure, shortened: (§1)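 Cells grown at 37 °C, 5% CO2 in DMEM with 10% FBS. 2.5 × 10⁴ cells/well were seeded in DMEM for 24 h, then PBS-washed and switched to fresh DMEM (+glucose) or glucose-deprived medium. Compound exposure was 24 h. MTT at 0.5 mg/mL was added for 4 h at 37 °C, then 20% SDS for 12 h at 37 °C. Absorbance read at 570 nm.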

PANC-1 [2] = experiment: Cytotoxicity against human PANC1 cells assessed as reduction in cell viability measured after 24 hrs under glucose-deprived condition by MTT assay; assay type: functional, cell-based; procedure, shortened: as §1
PSN1 [3] = experiment: Cytotoxicity against human PSN1 cells assessed as reduction in cell viability measured after 24 hrs in presence of glucose by MTT assay; assay type: cell-based; settings: psn1, 24 h; procedure, shortened: as §1
Homo sapiens [4] = species: Homo sapiens; experiment: Inhibition of mitochondrial ATPase in human PANC1 cells assessed as increase in extracellular acidification rate in presence of glucose by seahorse XFe96 analyser based assay; assay type: cell-based
Procedure, shortened: (§2)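 Mito stress test on PANC-1 cells: 2 × 10⁴ cells were plated in DMEM overnight. Cells were moved to XF base medium with 1 mM pyruvate and 2 mM GlutaMax, containing 1 g/L glucose (or lacking it for glucose-free runs), then held 30 min at 37 °C without CO2. Injections in order: compound, 1 μM oligomycin, 1 μM FCCP, 0.5 μM rotenone plus 0.5 μM antimycin. OCR and ECAR were taken as mean rates per cycle of 2 min mixing and 3 min acquisition, over 20 or 21 cycles.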

[5] = Cytotoxicity against human PK8 cells assessed as reduction in cell viability measured after 24 hrs in presence of glucose by MTT assay; assay type: cell-based; procedure, shortened: as §1
Homo sapiens [6] = species: Homo sapiens; experiment: Inhibition of mitochondrial ATPase in human PANC1 cells assessed as increase in extracellular acidification rate at 0.6 ug/ml in absence of glucose by seahorse XFe96 analyser based assay; assay type: cell-based; procedure, shortened: as §2
PSN1 [7] = experiment: Cytotoxicity against human PSN1 cells assessed as reduction in cell viability measured after 24 hrs under glucose-deprived condition by MTT assay; assay type: functional, cell-based; procedure, shortened: as §1
Homo sapiens [8] = species: Homo sapiens; experiment: Inhibition of mitochondrial ATPase in human PANC1 cells assessed as increase in extracellular acidification rate at 0.6 ug/ml in presence of glucose by seahorse XFe96 analyser based assay; assay type: cell-based; procedure, shortened: as §2
Homo sapiens [9] = species: Homo sapiens; experiment: Cytotoxicity against human PK8 cells assessed as reduction in cell viability measured after 24 hrs under glucose-deprived condition by MTT assay; assay type: functional, cell-based; procedure, shortened: as §1
Homo sapiens [10] = species: Homo sapiens; experiment: Inhibition of mitochondrial ATPase in human PANC1 cells assessed as decrease in oxygen consumption rate at 0.6 ug/ml in absence of glucose by seahorse XFe96 analyser based assay; assay type: cell-based; procedure, shortened: as §2
BXPC-3 [11] = experiment: Cytotoxicity against human BxPC3 cells assessed as reduction in cell viability measured after 24 hrs in presence of glucose by MTT assay; assay type: cell-based; settings: bxpc-3, 24 h; procedure, shortened: as §1
Homo sapiens [12] = species: Homo sapiens; experiment: Inhibition of mitochondrial ATPase in human PANC1 cells assessed as decrease in oxygen consumption rate in presence of glucose by seahorse XFe96 analyser based assay; assay type: cell-based; procedure, shortened: as §2
Homo sapiens [13] = species: Homo sapiens; experiment: Inhibition of mitochondrial ATPase in human PANC1 cells assessed as decrease in oxygen consumption rate at 0.6 ug/ml in presence of glucose by seahorse XFe96 analyser based assay; assay type: cell-based; procedure, shortened: as §2
PANC-1 [14] = experiment: Cytotoxicity against human PANC1 cells assessed as reduction in cell viability measured after 24 hrs in presence of glucose by MTT assay; assay type: cell-based; settings: panc-1, 24 h; procedure, shortened: as §1

SMILES | Activity (BXPC-3 [1]) | Activity (PANC-1 [2]) | Activity (PSN1 [3]) | inhibition (Homo sapiens [4]) | Activity [5] | inhibition (Homo sapiens [6]) | Activity (PSN1 [7]) | inhibition (Homo sapiens [8]) | Activity (Homo sapiens [9]) | inhibition (Homo sapiens [10]) | Activity (BXPC-3 [11]) | inhibition (Homo sapiens [12]) | inhibition (Homo sapiens [13]) | Activity (PANC-1 [14])
CCC(=O)C[C@H](O)C[C@@H](C)C[C@H](NC(=O)[C@@H]1C[C@H](C)CN1C(=O)/C=C/[C@@H](C)CC)C(=O)N[C@H](C(=O)NC(C)(C)C(=O)N[C@@H](CC(C)C)C(=O)N[C@@H](CC(C)C)C(=O)NC(C)(C)C(=O)NC(C)(C)C(=O)NCCC(=O)N[C@@H](C)CN(C)C)[C@H](O)C(C)C ({Hexenoyl(2E,4S-Me)}-[Pro(4S-Me)][X1][Leu(3R-OH)][Aib]LL[Aib][Aib][βAla]-{NH((S)CH(Me)CH2NMe2)}) | Active | Active | Non-Toxic | Active | Non-Toxic | inactive | Active | Active | Active | Active | Non-Toxic | Active | Active | 
CCC(=O)CC(O)CC(C)C[C@H](NC(=O)[C@@H]1C[C@H](C)CN1C(=O)/C=C/C(C)CC)C(=O)N[C@H](C(=O)NC(C)(C)C(=O)N[C@@H](CC(C)C)C(=O)N[C@@H](CC(C)C)C(=O)NC(C)(C)C(=O)NC(C)(C)C(=O)NCCC(=O)NC(C)C(=O)O)[C@H](O)C(C)C (stereo partly drawn) (X2-[Pro(4S-Me)][X3][Leu(3R-OH)][Aib]LL[Aib][Aib][βAla][ξA]-OH) | inactive | inactive | Non-Toxic | inactive | Non-Toxic |  | inactive |  | inactive |  | Non-Toxic | inactive |  | Non-Toxic
